Data taken from ChEMBL document CHEMBL4138126, “Synthesis, antiproliferative, anti-tubulin activity, and docking study of new 1,2,4-triazoles as potential combretastatin analogues” (Eur J Med Chem, 2017).

Experiments:
Format in all cases: functional
RXF 393 = test: Growth inhibition of human RXF393 cells assessed as cell growth at 10 uM after 48 hrs by sulforhodamine B assay; details: RXF 393, 48 h, read-out: Activity
How it was run: (§1)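 NCI 60-cell-line panel screen (nine cancer types). Compounds added at single concentration 10^-5 M, cultures incubated 48 h; growth inhibition percentages reported.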

MCF7 = test: Growth inhibition of human MCF7 cells assessed as cell growth at 10 uM after 48 hrs by sulforhodamine B assay; details: MCF7, 48 h, read-out: Activity; how it was run: as §1
MDA-MB-435 = test: Growth inhibition of human MDA-MB-435 cells assessed as cell growth at 10 uM after 48 hrs by sulforhodamine B assay; details: MDA-MB-435, 48 h, read-out: Activity; how it was run: as §1
786-0 = test: Growth inhibition of human 786-0 cells assessed as cell growth at 10 uM after 48 hrs by sulforhodamine B assay; details: 786-0, 48 h, read-out: Activity; how it was run: as §1
LOX IMVI = test: Growth inhibition of human LOXIMVI cells assessed as cell growth at 10 uM after 48 hrs by sulforhodamine B assay; details: read-out: Activity; how it was run: as §1
SNB-19 = test: Growth inhibition of human SNB19 cells assessed as cell growth at 10 uM after 48 hrs by sulforhodamine B assay; details: SNB-19, 48 h, read-out: Activity
How it was run: (§2)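 NCI 60-cell-line panel from nine tumour types (leukaemia, lung, colon, CNS, melanoma, ovarian, renal, prostate, breast). Each compound was added at one single concentration, and cultures were incubated for 48 h. Results are reported as percent growth inhibition.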

M14 = test: Growth inhibition of human M14 cells assessed as cell growth at 10 uM after 48 hrs by sulforhodamine B assay; details: M14, 48 h, read-out: Activity; how it was run: as §1
Malme-3M = test: Growth inhibition of human MALME-3M cells assessed as cell growth at 10 uM after 48 hrs by sulforhodamine B assay; details: read-out: Activity; how it was run: as §1
DU-145 = test: Growth inhibition of human DU145 cells assessed as cell growth at 10 uM after 48 hrs by sulforhodamine B assay; details: DU-145, 48 h, read-out: Activity; how it was run: as §1
SW-620 = test: Growth inhibition of human SW620 cells assessed as cell growth at 10 uM after 48 hrs by sulforhodamine B assay; details: SW-620, 48 h, read-out: Activity; how it was run: as §2
U-251 = test: Growth inhibition of human U251 cells assessed as cell growth at 10 uM after 48 hrs by sulforhodamine B assay; details: U-251, 48 h, read-out: Activity; how it was run: as §2
HT-29 = test: Growth inhibition of human HT-29 cells assessed as cell growth at 10 uM after 48 hrs by sulforhodamine B assay; details: HT-29, 48 h, read-out: Activity; how it was run: as §1
NCI-H23 = test: Growth inhibition of human NCI-H23 cells assessed as cell growth at 10 uM after 48 hrs by sulforhodamine B assay; details: NCI-H23, 48 h, read-out: Activity; how it was run: as §1
HOP-92 = test: Growth inhibition of human HOP92 cells assessed as cell growth at 10 uM after 48 hrs by sulforhodamine B assay; details: HOP-92, 48 h, read-out: Activity; how it was run: as §1
SNB-75 = test: Growth inhibition of human SNB75 cells assessed as cell growth at 10 uM after 48 hrs by sulforhodamine B assay; details: SNB-75, 48 h, read-out: Activity; how it was run: as §2
IGROV-1 = test: Growth inhibition of human IGROV1 cells assessed as cell growth at 10 uM after 48 hrs by sulforhodamine B assay; details: IGROV-1, 48 h, read-out: Activity; how it was run: as §1
ACHN = test: Growth inhibition of human ACHN cells assessed as cell growth at 10 uM after 48 hrs by sulforhodamine B assay; details: read-out: Activity; how it was run: as §1
OVCAR-4 = test: Growth inhibition of human OVCAR4 cells assessed as cell growth at 10 uM after 48 hrs by sulforhodamine B assay; details: OVCAR-4, 48 h, read-out: Activity; how it was run: as §1
OVCAR-5 = test: Growth inhibition of human OVCAR5 cells assessed as cell growth at 10 uM after 48 hrs by sulforhodamine B assay; details: OVCAR-5, 48 h, read-out: Activity; how it was run: as §1
NCI/ADR-RES = test: Growth inhibition of human NCI-ADR-RES cells assessed as cell growth at 10 uM after 48 hrs by sulforhodamine B assay; details: read-out: Activity; how it was run: as §1
NCI-H460 = test: Growth inhibition of human NCI-H460 cells assessed as cell growth at 10 uM after 48 hrs by sulforhodamine B assay; details: NCI-H460, 48 h, read-out: Activity; how it was run: as §1
COLO 205 = test: Growth inhibition of human COLO205 cells assessed as cell growth at 10 uM after 48 hrs by sulforhodamine B assay; details: COLO 205, 48 h, read-out: Activity; how it was run: as §1
RPMI-8226 = test: Growth inhibition of human RPMI8226 cells assessed as cell growth at 10 uM after 48 hrs by sulforhodamine B assay; details: RPMI-8226, 48 h, read-out: Activity; how it was run: as §1
EKVX = test: Growth inhibition of human EKVX cells assessed as cell growth at 10 uM after 48 hrs by sulforhodamine B assay; details: read-out: Activity; how it was run: as §1
Hs-578T = test: Growth inhibition of human Hs 578T cells assessed as cell growth at 10 uM after 48 hrs by sulforhodamine B assay; details: read-out: Activity; how it was run: as §1
SF-268 = test: Growth inhibition of human SF268 cells assessed as cell growth at 10 uM after 48 hrs by sulforhodamine B assay; details: SF-268, 48 h, read-out: Activity; how it was run: as §1
MDA-MB-231 = test: Growth inhibition of human MDA-MB-231 cells assessed as cell growth at 10 uM after 48 hrs by sulforhodamine B assay; details: MDA-MB-231, 48 h, read-out: Activity; how it was run: as §1
NCI-H322M = test: Growth inhibition of human NCI-H322M cells assessed as cell growth at 10 uM after 48 hrs by sulforhodamine B assay; details: read-out: Activity; how it was run: as §1
HOP-62 = test: Growth inhibition of human HOP62 cells assessed as cell growth at 10 uM after 48 hrs by sulforhodamine B assay; details: HOP-62, 48 h, read-out: Activity; how it was run: as §1
NCI-H226 = test: Growth inhibition of human NCI-H226 cells assessed as cell growth at 10 uM after 48 hrs by sulforhodamine B assay; details: NCI-H226, 48 h, read-out: Activity; how it was run: as §1
KM12 = test: Growth inhibition of human KM12 cells assessed as cell growth at 10 uM after 48 hrs by sulforhodamine B assay; details: KM12, 48 h, read-out: Activity; how it was run: as §1
T47D = test: Growth inhibition of human T47D cells assessed as cell growth at 10 uM after 48 hrs by sulforhodamine B assay; details: read-out: Activity; how it was run: as §2
A549 = test: Growth inhibition of human A549/ATCC cells assessed as cell growth at 10 uM after 48 hrs by sulforhodamine B assay; details: A549, 48 h, read-out: Activity; how it was run: as §1
MOLT-4 = test: Growth inhibition of human MOLT4 cells assessed as cell growth at 10 uM after 48 hrs by sulforhodamine B assay; details: MOLT-4, 48 h, read-out: Activity; how it was run: as §1
CCRF-CEM = test: Growth inhibition of human CCRF-CEM cells assessed as cell growth at 10 uM after 48 hrs by sulforhodamine B assay; details: read-out: Activity; how it was run: as §1

| SMILES | growth at 10 µM (RXF 393) [%] | growth at 10 µM (MCF7) [%] | growth at 10 µM (MDA-MB-435) [%] | growth at 10 µM (786-0) [%] | growth at 10 µM (LOX IMVI) [%] | growth at 10 µM (SNB-19) [%] | growth at 10 µM (M14) [%] | growth at 10 µM (Malme-3M) [%] | growth at 10 µM (DU-145) [%] | growth at 10 µM (SW-620) [%] | growth at 10 µM (U-251) [%] | growth at 10 µM (HT-29) [%] | growth at 10 µM (NCI-H23) [%] | growth at 10 µM (HOP-92) [%] | growth at 10 µM (SNB-75) [%] | growth at 10 µM (IGROV-1) [%] | growth at 10 µM (ACHN) [%] | growth at 10 µM (OVCAR-4) [%] | growth at 10 µM (OVCAR-5) [%] | growth at 10 µM (NCI/ADR-RES) [%] | other results |
| --- | --- | --- | --- | --- | --- | --- | --- | --- | --- | --- | --- | --- | --- | --- | --- | --- | --- | --- | --- | --- | --- |
| CCOc1ccc(-n2nc(C(=O)Nc3ccc(F)c(F)c3F)nc2-c2cc(OC)c(OC)c(OC)c2)cc1 | 89.9 | 79.5 | 90 | 79.6 | 94 | 88.3 | 93.9 | 86.9 | 105 | 103 | 98.2 | 87.8 | 97.5 | 84.9 | 68.3 | 95.6 | 85.2 | 78.8 | 81.5 | 88.6 | growth at 10 µM (NCI-H460): 104%; growth at 10 µM (COLO 205): 90%; growth at 10 µM (RPMI-8226): 87.2%; growth at 10 µM (EKVX): 78.5%; growth at 10 µM (Hs-578T): 80.7%; growth at 10 µM (SF-268): 82.3%; growth at 10 µM (MDA-MB-231): 73.6%; growth at 10 µM (NCI-H322M): 69.5%; growth at 10 µM (HOP-62): 86.5%; growth at 10 µM (NCI-H226): 91.2%; growth at 10 µM (KM12): 96%; growth at 10 µM (T47D): 65.7%; growth at 10 µM (A549): 85.7% |
| CCOc1ccc(-n2nc(C(=O)NCc3cc(F)cc(F)c3)nc2-c2cc(OC)c(OC)c(OC)c2)cc1 | 68.6 | 44.3 | 67 | 65.9 | 66.6 | 62.3 | 65.2 | 90.1 | 86.9 | 91.4 | 74.3 | 61.7 | 81.8 | 61.1 | 43.4 | 62.5 | 54.4 | 65.8 | 85 | 61.7 | growth at 10 µM (NCI-H460): 66.1%; growth at 10 µM (COLO 205): 65%; growth at 10 µM (RPMI-8226): 47%; growth at 10 µM (MOLT-4): 45.1%; growth at 10 µM (EKVX): 62.8%; growth at 10 µM (Hs-578T): 75.7%; growth at 10 µM (SF-268): 65.5%; growth at 10 µM (MDA-MB-231): 43.1%; growth at 10 µM (NCI-H322M): 61.5%; growth at 10 µM (HOP-62): 75.2%; growth at 10 µM (NCI-H226): 65.2%; growth at 10 µM (KM12): 65.8%; growth at 10 µM (CCRF-CEM): 85.6%; growth at 10 µM (T47D): 44.1%; growth at 10 µM (A549): 57% |
| COc1cccc(-n2nc(C(=O)Nc3ccccc3)nc2-c2cc(OC)c(OC)c(OC)c2)c1 | 97.9 | 91.6 | 90.4 | 79.4 | 102 | 102 | 102 | 95.9 | 104 | 100 | 93.6 | 79.9 | 111 | 97.9 | 55.5 | 93.1 | 93.8 | 81.8 | 89.5 | 93.1 | growth at 10 µM (NCI-H460): 107%; growth at 10 µM (COLO 205): 104%; growth at 10 µM (RPMI-8226): 108%; growth at 10 µM (MOLT-4): 105%; growth at 10 µM (EKVX): 91.2%; growth at 10 µM (Hs-578T): 99.7%; growth at 10 µM (SF-268): 88.6%; growth at 10 µM (MDA-MB-231): 104%; growth at 10 µM (NCI-H322M): 81.1%; growth at 10 µM (HOP-62): 83.8%; growth at 10 µM (NCI-H226): 96.9%; growth at 10 µM (KM12): 96.6%; growth at 10 µM (CCRF-CEM): 105%; growth at 10 µM (T47D): 62.2%; growth at 10 µM (A549): 92.4% |
| CCOc1ccc(-n2nc(C(=O)Nc3cccc(OC)c3)nc2-c2cc(OC)c(OC)c(OC)c2)cc1 | 90.2 | 83.5 | 86.8 | 84.8 | 80.8 | 83.9 | 83.7 | 91.7 | 94.8 | 99.7 | 78.5 | 78.3 | 85.9 | 67.2 | 68.1 | 90.7 | 77.9 | 75.1 | 95.5 | 77.5 | growth at 10 µM (NCI-H460): 79.3%; growth at 10 µM (COLO 205): 66.6%; growth at 10 µM (RPMI-8226): 27.9%; growth at 10 µM (MOLT-4): 62.5%; growth at 10 µM (EKVX): 77.7%; growth at 10 µM (Hs-578T): 73.2%; growth at 10 µM (SF-268): 80.7%; growth at 10 µM (MDA-MB-231): 55.1%; growth at 10 µM (NCI-H322M): 79.8%; growth at 10 µM (HOP-62): 91.9%; growth at 10 µM (NCI-H226): 77.3%; growth at 10 µM (KM12): 71.2%; growth at 10 µM (CCRF-CEM): 51.9%; growth at 10 µM (T47D): 58.5%; growth at 10 µM (A549): 68.2% |
